Measurements from ChEMBL document CHEMBL2021900, “Discovery of cariprazine (RGH-188): a novel antipsychotic acting on dopamine D3/D2 receptors” (Bioorg Med Chem Lett, 2012).

Columns and labels:
D(3) dopamine receptor = D(3) dopamine receptor (Rattus norvegicus, UniProt P19020); assay: Displacement of [3H]spiperone from rat recombinant dopamine D3 receptor expressed in Sf9 cells
[1] = molecular target: T1, Adrenergic receptor alpha-1 (Rattus norvegicus, UniProt P15823+P23944+P43140); assay: Displacement of [3H]-prazosin from adrenergic alpha-1 receptor in rat cerebral cortical membranes; format: cell membranes, Membrane
T1 sequence (P15823 whole entry): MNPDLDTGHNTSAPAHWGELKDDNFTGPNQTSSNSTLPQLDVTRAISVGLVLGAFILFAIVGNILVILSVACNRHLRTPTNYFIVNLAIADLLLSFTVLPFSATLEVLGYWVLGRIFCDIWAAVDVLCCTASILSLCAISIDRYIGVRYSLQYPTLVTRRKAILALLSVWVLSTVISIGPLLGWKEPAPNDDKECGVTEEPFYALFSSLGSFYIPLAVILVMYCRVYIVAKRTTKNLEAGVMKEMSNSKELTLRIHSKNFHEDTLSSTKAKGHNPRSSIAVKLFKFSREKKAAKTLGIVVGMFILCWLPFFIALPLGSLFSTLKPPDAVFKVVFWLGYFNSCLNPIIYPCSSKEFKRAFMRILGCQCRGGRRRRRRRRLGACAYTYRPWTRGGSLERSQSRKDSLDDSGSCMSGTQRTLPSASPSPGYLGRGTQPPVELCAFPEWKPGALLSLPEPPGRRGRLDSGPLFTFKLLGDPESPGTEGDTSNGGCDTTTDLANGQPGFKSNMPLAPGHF
T1 sequence (P23944 whole entry): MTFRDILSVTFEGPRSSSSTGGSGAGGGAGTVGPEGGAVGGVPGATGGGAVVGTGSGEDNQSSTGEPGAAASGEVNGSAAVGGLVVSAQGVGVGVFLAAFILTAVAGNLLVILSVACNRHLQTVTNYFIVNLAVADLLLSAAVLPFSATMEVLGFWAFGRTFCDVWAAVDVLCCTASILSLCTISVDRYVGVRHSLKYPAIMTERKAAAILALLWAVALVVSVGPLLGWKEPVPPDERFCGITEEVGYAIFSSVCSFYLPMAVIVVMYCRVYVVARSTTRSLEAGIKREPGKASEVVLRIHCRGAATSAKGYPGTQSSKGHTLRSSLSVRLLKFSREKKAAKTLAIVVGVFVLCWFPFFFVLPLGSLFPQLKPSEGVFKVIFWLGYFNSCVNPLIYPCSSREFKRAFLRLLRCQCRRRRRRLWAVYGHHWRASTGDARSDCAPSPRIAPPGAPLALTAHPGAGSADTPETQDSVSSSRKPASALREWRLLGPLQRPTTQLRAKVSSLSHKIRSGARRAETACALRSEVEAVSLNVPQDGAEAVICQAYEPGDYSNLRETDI
T1 sequence (P43140 whole entry): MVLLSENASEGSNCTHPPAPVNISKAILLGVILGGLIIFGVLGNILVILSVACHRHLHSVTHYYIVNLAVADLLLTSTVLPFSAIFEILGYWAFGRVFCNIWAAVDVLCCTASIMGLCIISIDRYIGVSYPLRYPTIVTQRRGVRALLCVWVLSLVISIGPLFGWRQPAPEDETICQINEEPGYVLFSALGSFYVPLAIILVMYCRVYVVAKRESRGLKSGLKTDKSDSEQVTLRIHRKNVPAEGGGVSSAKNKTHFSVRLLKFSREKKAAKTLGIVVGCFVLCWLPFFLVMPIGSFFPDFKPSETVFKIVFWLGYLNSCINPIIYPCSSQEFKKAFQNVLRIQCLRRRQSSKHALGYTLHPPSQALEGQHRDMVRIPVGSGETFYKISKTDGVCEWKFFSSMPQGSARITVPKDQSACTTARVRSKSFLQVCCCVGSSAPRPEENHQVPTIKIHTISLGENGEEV
How it was run: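 Alpha-1 binding used rat cerebral cortical membranes with [3H]prazosin 0.5 nM, with phentolamine defining nonspecific binding. Ki values are means of two to four independent experiments, each with at least six concentrations in duplicate.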

D(2) dopamine receptor = D(2) dopamine receptor (Rattus norvegicus, UniProt P61169); assay: Displacement of [3H]spiperone from dopamine D2 receptor in rat striatal membranes; format: cell membranes, Membrane
D(2) dopamine receptor, sequence (P61169 whole entry): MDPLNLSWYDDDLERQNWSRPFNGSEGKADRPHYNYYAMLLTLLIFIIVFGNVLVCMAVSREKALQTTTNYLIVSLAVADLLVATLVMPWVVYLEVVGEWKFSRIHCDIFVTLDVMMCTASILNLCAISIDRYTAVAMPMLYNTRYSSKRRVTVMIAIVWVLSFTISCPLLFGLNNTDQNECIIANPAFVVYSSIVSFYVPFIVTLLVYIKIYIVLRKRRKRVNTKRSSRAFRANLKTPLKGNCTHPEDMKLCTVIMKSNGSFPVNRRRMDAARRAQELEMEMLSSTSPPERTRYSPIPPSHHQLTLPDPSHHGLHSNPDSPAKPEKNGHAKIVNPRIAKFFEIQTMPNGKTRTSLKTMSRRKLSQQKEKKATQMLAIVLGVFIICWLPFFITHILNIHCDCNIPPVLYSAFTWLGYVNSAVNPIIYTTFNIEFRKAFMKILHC
How it was run: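 Rat striatal membranes; [3H]spiperone 0.7 nM as radioligand; nonspecific binding defined with (+)-butaclamol. Ki values are means of two to four independent experiments, each with at least six concentrations in duplicate.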

Rattus norvegicus [2] = organism: Rattus norvegicus; assay: Selectivity ratio of Ki for adrenergic alpha-1 receptor in rat cerebral cortical membranes to Ki for rat recombinant dopamine D3 receptor; format: cell membranes; conditions: Membrane
Mus musculus = assay: Antipsychotic activity in po dosed CD1 mouse assessed as reduction of apomorphine-induced climbing behaviour administered 1 hr before apomorphine challenge measured after 10 to 16 mins; format: functional
[3] = Metabolic stability in human liver microsomes at 2.5 uM measured up to 20 mins; format: ADME, Microsome; conditions: read-out: Stability
How it was run: (§1)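 Compound incubated for up to 20 min with human or rat liver microsomes. Substrate consumption was followed over time; the plot was linear and was analysed by linear regression.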

D(1B) dopamine receptor = D(1B) dopamine receptor (Homo sapiens, UniProt P21918); assay: Binding affinity to human dopamine D5 receptor
D(1B) dopamine receptor, sequence (P21918 whole entry): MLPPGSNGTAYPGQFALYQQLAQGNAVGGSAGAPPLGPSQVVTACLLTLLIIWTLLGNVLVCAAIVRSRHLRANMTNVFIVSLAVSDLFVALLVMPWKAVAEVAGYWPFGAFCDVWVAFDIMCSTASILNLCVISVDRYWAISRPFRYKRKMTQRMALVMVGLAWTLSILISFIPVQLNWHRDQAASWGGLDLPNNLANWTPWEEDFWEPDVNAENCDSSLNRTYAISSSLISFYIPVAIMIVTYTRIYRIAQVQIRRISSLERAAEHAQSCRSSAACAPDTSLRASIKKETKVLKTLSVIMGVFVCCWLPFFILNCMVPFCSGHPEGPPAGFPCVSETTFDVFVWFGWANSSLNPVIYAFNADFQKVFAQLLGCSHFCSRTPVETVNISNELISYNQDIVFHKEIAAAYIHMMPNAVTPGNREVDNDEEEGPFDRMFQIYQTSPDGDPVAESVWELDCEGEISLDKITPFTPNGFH

[4] = Apparent terminal half life in iv or po dosed rat; format: ADME, organism-based; conditions: in vivo, read-out: betat1/2(app) (converted)
[5] = Binding affinity to human dopamine D4.2 receptor
[6] = Tmax in rat brain; format: ADME, tissue-based
Rattus norvegicus [7] = assay: Induction of catalepsy in po dosed rat; format: organism-based; conditions: in vivo
[8] = Ratio of drug level in brain to plasma in iv or po dosed rat; format: ADME, organism-based; conditions: read-out: BPR
[9] = Metabolic stability in rat liver microsomes at 2.5 uM measured up to 20 mins; format: ADME, Microsome; conditions: read-out: Stability; how it was run: as §1
[10] = Cmax in rat; format: ADME, organism-based; conditions: in vivo
D(1A) dopamine receptor = D(1A) dopamine receptor (Rattus norvegicus, UniProt P18901); assay: Binding affinity to rat dopamine D1 receptor
D(1A) dopamine receptor, sequence (P18901 whole entry): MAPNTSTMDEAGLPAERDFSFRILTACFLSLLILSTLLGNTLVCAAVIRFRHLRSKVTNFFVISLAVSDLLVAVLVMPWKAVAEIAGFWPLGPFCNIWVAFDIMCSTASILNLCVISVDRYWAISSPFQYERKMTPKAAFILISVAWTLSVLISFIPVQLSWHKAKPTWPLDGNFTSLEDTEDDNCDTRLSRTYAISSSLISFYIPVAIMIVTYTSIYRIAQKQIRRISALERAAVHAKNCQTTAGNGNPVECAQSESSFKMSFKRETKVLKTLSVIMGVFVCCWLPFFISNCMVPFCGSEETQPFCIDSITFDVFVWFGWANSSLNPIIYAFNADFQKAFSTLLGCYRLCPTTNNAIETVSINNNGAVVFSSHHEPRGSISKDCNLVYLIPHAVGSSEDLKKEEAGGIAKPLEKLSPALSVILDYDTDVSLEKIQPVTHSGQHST

[11] = Oral bioavailability in rat; format: ADME, organism-based; conditions: in vivo

D(3) dopamine receptor, sequence (P19020 whole entry): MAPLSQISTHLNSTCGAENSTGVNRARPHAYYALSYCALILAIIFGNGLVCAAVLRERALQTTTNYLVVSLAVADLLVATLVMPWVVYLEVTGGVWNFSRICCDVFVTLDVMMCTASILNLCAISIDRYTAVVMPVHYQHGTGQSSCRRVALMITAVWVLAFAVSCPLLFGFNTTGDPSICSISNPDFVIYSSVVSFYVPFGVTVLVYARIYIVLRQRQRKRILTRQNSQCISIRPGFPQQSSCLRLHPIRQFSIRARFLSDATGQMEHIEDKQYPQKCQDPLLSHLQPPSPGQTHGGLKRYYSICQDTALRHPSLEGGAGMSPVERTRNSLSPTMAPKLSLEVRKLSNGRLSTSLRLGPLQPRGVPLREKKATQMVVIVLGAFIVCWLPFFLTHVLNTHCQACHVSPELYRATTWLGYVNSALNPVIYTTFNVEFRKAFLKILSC

Row | Compound | Ki (D(3) dopamine receptor) [nM] | Ki [1] [nM] | Ki (D(2) dopamine receptor) [nM] | Ratio Ki (Rattus norvegicus [2]) | IC50 (D(3) dopamine receptor) [nM] | IC50 (D(2) dopamine receptor) [nM] | ED50 (Mus musculus) [mg/kg] | further results
1 | CN(C)C(=O)N[C@H]1CC[C@H](CCN2CCN(c3cc(Cl)ccc3Cl)CC2)CC1 | 0.66 | 34.9 | 8.2 | 52.8 |  |  |  | 
2 | CN(C)C(=O)N[C@H]1CC[C@H](CCN2CCN(c3ccc(Cl)cc3Cl)CC2)CC1 | 5.4 | 156 | 106 | 28.9 |  |  |  | 
3 | CCNC(=O)N[C@H]1CC[C@H](CCN2CCN(c3cccc(Cl)c3Cl)CC2)CC1 |  |  |  |  | 0.34 | 16.9 | 0.38 | 
4 | CN(C)C(=O)N[C@H]1CC[C@H](CCN2CCN(c3cccc(Cl)c3Cl)CC2)CC1.Cl [CARIPRAZINE HYDROCHLORIDE] |  | 214 |  |  |  | […] |  | remaining at 20 min, 2.5 µM [3]: 96%; IC50 (D(1B) dopamine receptor): > 1000 nM; half-life [4]: 2 h; IC50 [5]: > 1000 nM; Tmax [6]: 0.5 h; MED (Rattus norvegicus [7]): > 85 mg/kg; Kp [8]: 7.6; remaining at 20 min, 2.5 µM [9]: 93%; Cmax [10]: 91 ng/mL; IC50 (D(1A) dopamine receptor): > 1000 nM; bioavailability [11]: 52%
5 | CN(C)C(=O)N[C@H]1CC[C@H](CCN2CCN(c3ccc(Cl)c(Cl)c3)CC2)CC1 | 3.3 | 29.6 | 110 | 8.9 |  |  |  | 
6 | CN(C)C(=O)N[C@H]1CC[C@H](CCN2CCN(c3cc(Cl)cc(Cl)c3)CC2)CC1 |  |  |  |  |  |  |  | remaining at 20 min, 2.5 µM [3]: 58%; remaining at 20 min, 2.5 µM [9]: 73%

More lines, main results first:

Row | Ki (D(3) dopamine receptor) [nM] | Ki [1] [nM] | Ki (D(2) dopamine receptor) [nM] | Ratio Ki (Rattus norvegicus [2]) | IC50 (D(3) dopamine receptor) [nM] | IC50 (D(2) dopamine receptor) [nM] | Compound | ED50 (Mus musculus) [mg/kg] | further results
7 |  |  |  |  | 5.1 | 25 | CCOC(=O)N[C@H]1CC[C@H](CCN2CCN(Cc3cccc(C(F)(F)F)c3)CC2)CC1 | 5.37 | 
8 |  |  |  |  | 1.9 | 143 | CC(=O)N[C@H]1CC[C@H](CCN2CCN(c3cc(C#N)cc(C(F)(F)F)c3)CC2)CC1 | 1.54 | 
9 |  |  |  |  | 11 | 158 | CS(=O)(=O)N[C@H]1CC[C@H](CCN2CCN(Cc3cccc(C(F)(F)F)c3)CC2)CC1 | 1.34 | 
10 |  |  |  |  | 0.29 | 2.3 | CC(=O)N[C@H]1CC[C@H](CCN2CCN(c3cccc(Cl)c3Cl)CC2)CC1 | 0.17 | 
